XiGFP reactiv = activators of inactive X chromosome reactivation, primary screen, imaging, XiGFP fibroblasts, GFP high-content imaging, set 2 | XiGFP mouse fibroblasts, % GFP-positive cells imaging, 3 d; cells co-treated with 5-aza-dC sensitizer; scaled so ellipticine positive control = 100% | activation, % at 7.58 µM | 360,000 compounds, 0.055% hits | AID 743238, 2013;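 active = mean normalized replicate activation at least 10% and every replicate at or above 10%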;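 also: 0% = median of on-plate neutral control wells and 100% = ellipticine 6 µM median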
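System: XiGFP fibroblasts, SV40-immortalized. Medium: DMEM plus 5-aza-dC sensitizer. Doses: single point. Timing: 3 d treatment, 15 min room-temperature fixation. Control set: ellipticine 6 µM.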
E-selectin induc = E-selectin induction in HUVECs, primary screen, imaging, HUVEC, immunofluorescence imaging, single point | P16581 | activation, % at 7.58 µM | 260,000 compounds, 0.37% hits | normalized: neutral wells 0, TNF-alpha wells 100;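 active = mean E-selectin-positive cell signal at least 10% of the positive control, reached in at least 60% of replicates, without over 20% cell loss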
Target sequence (P16581 whole entry, looked up): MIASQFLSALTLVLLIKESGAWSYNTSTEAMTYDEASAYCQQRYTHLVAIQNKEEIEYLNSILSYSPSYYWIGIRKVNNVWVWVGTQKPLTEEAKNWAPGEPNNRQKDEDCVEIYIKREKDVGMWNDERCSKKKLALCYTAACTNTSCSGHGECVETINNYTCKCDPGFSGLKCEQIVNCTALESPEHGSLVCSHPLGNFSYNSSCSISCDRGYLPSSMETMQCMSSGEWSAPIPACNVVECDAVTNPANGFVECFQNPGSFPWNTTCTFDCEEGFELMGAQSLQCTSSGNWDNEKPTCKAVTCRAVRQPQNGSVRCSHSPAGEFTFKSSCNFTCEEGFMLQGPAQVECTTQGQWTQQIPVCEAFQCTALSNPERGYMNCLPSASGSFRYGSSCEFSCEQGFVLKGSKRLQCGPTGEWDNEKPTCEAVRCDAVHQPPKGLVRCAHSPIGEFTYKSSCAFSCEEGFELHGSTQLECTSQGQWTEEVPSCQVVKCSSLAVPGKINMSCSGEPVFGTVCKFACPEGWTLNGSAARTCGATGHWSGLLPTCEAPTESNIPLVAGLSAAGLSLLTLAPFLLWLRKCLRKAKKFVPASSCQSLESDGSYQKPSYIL
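System: HUVEC, human umbilical vein endothelial cells; quantity: 3,000 cells/well; buffer or medium: EGM-2 medium, gelatin-coated wells; dosing: single-point compound dose; detection: immunofluorescence imaging; evaluation: % PE-positive cells; benchmarks: TNF-alpha, DMSO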
Numbers without * were called inactive; x = no result given. The sample as a whole holds a higher share of hits than the screen did.

SMILES	XiGFP reactiv	E-selectin induc
CC(=O)Nc1ccc2c3c(cccc13)C(=O)N(c1ccccc1)C2=O	0	0
CCN(CC)C(=O)c1ccc(/C=C/c2c[nH]c3ccccc23)[n+](C)c1	0	x
CNC[C@@H]1Oc2ccc(NS(=O)(=O)c3ccc(C)cc3)cc2C(=O)N([C@@H](C)CO)C[C@@H]1C	0	0
Cc1cc([N+](=O)[O-])nn1CC(=O)NCCCN1CCOCC1	0	27*
COc1ccc(NC(=O)CCn2c(=S)[nH]c3ccccc3c2=O)cc1	0	x
C[C@H]1CN([C@@H](C)CO)C(=O)c2cc(NS(=O)(=O)c3ccccc3)ccc2O[C@H]1CN(C)C(=O)NC1CCCCC1	0	-6
CC1CN(S(=O)(=O)c2ccc(F)cc2)C(C)N1C(=O)N1CCOCC1 (centres undefined)	0	26*
CCOc1ccccc1NC(=O)N1CCC(NC(=O)C2CCCCC2)CC1	0	35*
CC(C)CC#Cc1cnc2c(c1)C(=O)N([C@H](C)CO)C[C@@H](C)[C@@H](CN(C)Cc1cncnc1)O2	0	0
COc1ccc(OC)c(NC(=O)c2ccc(Cl)cc2)c1	0	x
C[C@@H]1CN([C@@H](C)CO)C(=O)c2cc(NC(=O)NC3CCCCC3)ccc2O[C@@H]1CN(C)S(=O)(=O)c1ccc(Cl)cc1	0	27*
COc1ccccc1CN1CC2(C1)[C@@H](c1ccccc1)[C@@H](CO)N2Cc1ccccc1	0	x
C/C=C/c1ccc2c(c1)O[C@@H](CN(C)C(=O)Cc1ccncc1)[C@@H](C)CN([C@@H](C)CO)S2(=O)=O	1	0
Cc1noc(C)c1NC(=O)N(C)C[C@H]1OCCCC[C@H](C)Oc2ccc(NC(=O)c3ccncc3)cc2C(=O)N([C@@H](C)CO)C[C@@H]1C	1	0
CCCNC(=O)C[C@@H]1CC[C@@H]2[C@H](COc3ccc(NC(=O)c4cccc(C(F)(F)F)c4)cc3C(=O)N2C)O1	0	0
CC(=NNc1nc2ccccc2o1)c1cc2ccccc2cn1	73*	0
COc1ccc(NS(=O)(=O)c2cccc(Cl)c2Cl)cc1S(=O)(=O)N1CCCCC1	0	134*
C[C@H](CO)N1C[C@H](C)[C@@H](CN(C)Cc2ccncc2)Oc2ccc(NC(=O)CCC(F)(F)F)cc2CC1=O	0	-5
O=C1CC(N2CCSCC2)C(=O)N1c1cccc(Br)c1 (centres undefined)	0	43*
O=C(C[C@H]1CC[C@H]2[C@@H](COC[C@@H](O)CN2S(=O)(=O)c2ccc(F)cc2)O1)NCc1ccncn1	0	0
OCc1ccc(-c2nn(Cc3ccccc3)c3ccccc23)o1	0	117*
O=C(NC1CCCC1)c1cccc2c1C(=O)c1ccc(/C=C/c3ccccc3)cc1S2(=O)=O	14*	0
COc1ccc(NC(=O)N(C)C[C@@H]2Oc3ncc(-c4ccc(F)cc4)cc3C(=O)N([C@H](C)CO)C[C@@H]2C)cc1	0	-4
CC1CN(C(=O)COC(=O)CSc2ccc(C(N)=O)cc2[N+](=O)[O-])CC(C)O1 (centres undefined)	0	219*
C[C@H]1CCCCO[C@@H](CN(C)C(=O)Nc2ccccc2)[C@@H](C)CN([C@@H](C)CO)C(=O)c2cc(NC(=O)c3ccccc3)ccc2O1	0	x
SMILES	XiGFP reactiv	E-selectin induc
C[C@@H]1CN([C@H](C)CO)C(=O)c2cc(C#CC(C)(C)O)cnc2O[C@@H]1CN(C)C(=O)CN(C)C	1	0
CO[C@H]1CN(C)C(=O)c2cc(NC(=O)C3CC3)ccc2OC[C@@H](C)N(Cc2ccccc2)C[C@@H]1C	0	0
CCOC(=O)c1c(/N=C/C2C(=O)CCCC2=O)sc2c1CCCC2	0	x
C[C@H](CO)N1C[C@H](C)[C@@H](CN(C)S(=O)(=O)c2ccc(F)cc2)Oc2c(NC(=O)Nc3ccc4c(c3)OCO4)cccc2C1=O	0	0
C[C@H](CO)N1C[C@H](C)[C@H](CN(C)S(=O)(=O)c2ccc(Cl)cc2)Oc2ccc(NC(=O)Nc3ccc(F)cc3)cc2CC1=O	0	40*
C[C@H]1CN([C@@H](C)CO)C(=O)c2cc(NC(=O)NC3CCCCC3)ccc2O[C@@H]1CN(C)S(=O)(=O)c1ccc(Cl)cc1	0	449*
Oc1ccc(Cl)cc1C=Nc1ccccc1Br	0	x
O=C(N/N=C/c1ccc(OC(F)F)cc1)c1cc[n+]([O-])cc1	0	8
COc1ccc2nc(C)cc(Nc3ccc(C)cc3)c2c1	0	0
Cc1cccc(C=Nc2ccc3c4c(cccc24)CC3)c1O	0	x
CC(C)c1cn(CC[C@H]2CC[C@H](NS(=O)(=O)c3ccccc3)[C@@H](CO)O2)nn1	0	0
O=C(C[C@@H]1C[C@@H]2c3cc(NC(=O)c4cccnc4)ccc3O[C@@H]2[C@H](CO)O1)NCc1ccc(Oc2ccccc2)cc1	0	6
Cc1ccc(NC(=O)/C=C/c2ccc([N+](=O)[O-])s2)c(C)c1	37*	1
C[C@@H]1CN([C@@H](C)CO)C(=O)c2cc(NC(=O)CCCCCC(=O)Nc3ccccc3N)ccc2O[C@@H]1CN(C)C(=O)Nc1ccc2c(c1)OCO2	0	22
COc1cc(NC(=S)NCc2cccnc2)cc(OC)c1OC	0	27*
C[C@H]1CN([C@@H](C)CO)C(=O)Cc2cc(NS(=O)(=O)c3ccc(Cl)cc3)ccc2O[C@H]1CN(C)S(=O)(=O)c1ccc(Cl)cc1	0	2
O=C(O)C[C@@H]1C[C@@H]2c3cc(NC(=O)Nc4ccc(F)cc4)ccc3O[C@@H]2[C@H](CO)O1	0	1
C[C@H]1CN([C@@H](C)CO)C(=O)Cc2cc(NS(C)(=O)=O)ccc2O[C@@H]1CN(C)S(=O)(=O)c1ccccc1	0	-3
CCCNC(=O)N(C)C[C@@H]1Oc2ncc(-c3ccncc3)cc2C(=O)N([C@@H](C)CO)C[C@@H]1C	-1	1
CC(C)NC(=O)N(C)C[C@H]1Oc2c(NC(=O)c3ccc(-c4nccs4)cc3)cccc2C(=O)N([C@@H](C)CO)C[C@@H]1C	0	-3
O=C(/C=C/c1ccccn1)c1cc(Br)ccc1O	0	0
O=c1[nH]c(=O)n([C@H]2C[C@H](O)[C@@H](CO)O2)cc1C(F)(F)F	25*	1
C[C@@H]1CN([C@H](C)CO)C(=O)Cc2cc(NS(=O)(=O)c3ccc(Cl)cc3)ccc2O[C@H]1CN(C)S(=O)(=O)c1ccc(F)cc1	-1	-1

Source: PubChem (Broad Institute)
